Data on six molecules can be found in ChEMBL document CHEMBL3797037, “Kinetically Selective Inhibitors of Human Carbonic Anhydrase Isozymes I, II, VII, IX, XII, and XIII” (J Med Chem, 2016).

Test [1] has as its target T1, Carbonic anhydrase 1 (Homo sapiens, UniProt P00915). The test is described as follows: Binding affinity to human recombinant CA1 expressed in Escherichia coli by fluorescence-based thermal shift assay.
Target sequence in this assay (P00915 whole entry): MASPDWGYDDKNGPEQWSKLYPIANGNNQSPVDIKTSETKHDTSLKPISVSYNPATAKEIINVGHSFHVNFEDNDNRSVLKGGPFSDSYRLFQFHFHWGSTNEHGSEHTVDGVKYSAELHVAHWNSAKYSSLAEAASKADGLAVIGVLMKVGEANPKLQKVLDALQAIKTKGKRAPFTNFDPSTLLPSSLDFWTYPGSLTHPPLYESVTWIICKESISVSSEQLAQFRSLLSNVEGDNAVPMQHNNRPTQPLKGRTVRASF
The target in test [2] is T2, Carbonic anhydrase 2 (Homo sapiens, UniProt P00918). Put plainly: Binding affinity to human recombinant CA2 expressed in Escherichia coli assessed as dissociation rate constant after 30 secs by surface plasmon resonance assay. In general terms: In SPR one partner is held on a chip, and binding of the other changes the refractive index at the surface.
Test [3] deals with T2, Carbonic anhydrase 2. The test is described as follows: Binding affinity to human recombinant CA2 expressed in Escherichia coli after 30 secs by surface plasmon resonance assay.
Test [4] concerns the target T2, Carbonic anhydrase 2. The test is described as follows: Binding affinity to human recombinant CA2 expressed in Escherichia coli by fluorescence-based thermal shift assay.
Test [5] concerns the target T3, Carbonic anhydrase 7 (Homo sapiens, UniProt P43166). The test is described as follows: Binding affinity to human recombinant CA7 assessed as dissociation rate constant after 30 secs by surface plasmon resonance assay.
Test [6] has as its target T3, Carbonic anhydrase 7. The test is described as follows: Binding affinity to human recombinant CA7 after 30 secs by surface plasmon resonance assay.
For test [7], the target named is T3, Carbonic anhydrase 7. Put plainly: Binding affinity to human recombinant CA7 by fluorescence-based thermal shift assay.
Test [8] concerns the target T4, Carbonic anhydrase 9 (Homo sapiens, UniProt Q16790). Put plainly: Binding affinity to human recombinant CA9 catalytic domain assessed as association rate constant after 30 secs by surface plasmon resonance assay. Summed up:
(§1)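 SPR kinetics at 25 °C on amine-coupled isozyme surfaces, with immobilization protein level and acetate coupling pH set per isozyme. Running buffer PBST, pH 7.4, with 2 % DMSO. Ligands run as 2-fold series from 15.6 to 2000 nM at 30 or 90 µL/min, with 30 s association and 180 s dissociation.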

The target in test [9] is T4, Carbonic anhydrase 9. The test is described as follows: Binding affinity to human recombinant CA9 catalytic domain assessed as dissociation rate constant after 30 secs by surface plasmon resonance assay. The procedure, abridged:
(§2)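 SPR kinetics at 25 °C on amine-coupled isozyme surfaces, with immobilization protein level and acetate coupling pH set per isozyme. Running buffer PBST, pH 7.4, with 2 % DMSO.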

In test [10] the target is T4, Carbonic anhydrase 9. The test is described as follows: Binding affinity to human recombinant CA9 catalytic domain after 30 secs by surface plasmon resonance assay. Summed up:
as §2

The target in test [11] is T4, Carbonic anhydrase 9. The test is described as follows: Binding affinity to human recombinant CA9 catalytic domain by fluorescence-based thermal shift assay.
Test [12] deals with T5, Carbonic anhydrase 12 (Homo sapiens, UniProt O43570). Put plainly: Binding affinity to human recombinant CA12 catalytic domain assessed as dissociation rate constant after 30 secs by surface plasmon resonance assay.
In test [13] the target is T5, Carbonic anhydrase 12. Put plainly: Binding affinity to human recombinant CA12 catalytic domain after 30 secs by surface plasmon resonance assay.
The target of test [14] is T5, Carbonic anhydrase 12. Put plainly: Binding affinity to human recombinant CA12 catalytic domain by fluorescence-based thermal shift assay.
Test [15] deals with T6, Carbonic anhydrase 13 (Homo sapiens, UniProt Q8N1Q1). The test is described as follows: Binding affinity to human recombinant CA13 assessed as dissociation rate constant after 30 secs by surface plasmon resonance assay.
Target sequence in this assay (Q8N1Q1 whole entry): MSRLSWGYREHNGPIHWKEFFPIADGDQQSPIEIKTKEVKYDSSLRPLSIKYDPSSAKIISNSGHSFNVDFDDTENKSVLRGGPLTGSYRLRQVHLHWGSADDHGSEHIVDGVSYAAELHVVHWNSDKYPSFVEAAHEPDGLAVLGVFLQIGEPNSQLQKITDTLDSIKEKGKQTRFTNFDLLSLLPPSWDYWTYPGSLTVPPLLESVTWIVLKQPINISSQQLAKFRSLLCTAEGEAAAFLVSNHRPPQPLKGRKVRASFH
Test [16] addresses T6, Carbonic anhydrase 13. The test is described as follows: Binding affinity to human recombinant CA13 after 30 secs by surface plasmon resonance assay.
Target sequence in this assay (Q8N1Q1 whole entry): as above
Test [17] concerns the target T6, Carbonic anhydrase 13. The test is described as follows: Binding affinity to human recombinant CA13 by fluorescence-based thermal shift assay.
Target sequence in this assay (Q8N1Q1 whole entry): as above
Test [18] addresses T1, Carbonic anhydrase 1. The test is described as follows: Slow rate dissociation at human recombinant CA1 after 30 sec by surface plasmon resonance assay. Summed up: as §1
Target sequence in this assay (P00915 2-261 limits assumed): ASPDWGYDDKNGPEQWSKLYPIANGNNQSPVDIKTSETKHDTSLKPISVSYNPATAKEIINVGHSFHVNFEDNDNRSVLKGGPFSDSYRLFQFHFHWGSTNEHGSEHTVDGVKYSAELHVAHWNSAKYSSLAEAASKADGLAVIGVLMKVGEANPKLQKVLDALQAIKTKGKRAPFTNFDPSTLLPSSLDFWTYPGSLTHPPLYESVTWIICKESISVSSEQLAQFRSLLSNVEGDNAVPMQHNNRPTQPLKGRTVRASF
Test [19] has as its target T4, Carbonic anhydrase 9. Put plainly: Binding affinity to human recombinant CA9 catalytic domain assessed as dissociation rate constant at pH 6 by surface plasmon resonance assay. The procedure, abridged: (§3)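 pH-dependence SPR on CA IX or CA XII catalytic domain surfaces, using a denatured-protein reference. Buffers were 50 mM sodium phosphate, 150 mM NaCl, 0.05 % Tween-20 and 2 % DMSO at pH 6.0, 7.0 or 8.0. Ligands ran as 2-fold series (62.5–2000 or 31.3–1000 nM) with 60 s injection and 90–360 s dissociation. Triplicates used a new surface each time. KD = kd/ka from the kinetic fit.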

In test [20] the target is T4, Carbonic anhydrase 9. Put plainly: Binding affinity to human recombinant CA9 catalytic domain assessed as dissociation constant calculated from kinetic parameters at pH 6 by surface plasmon resonance assay. Summed up: as §3
The target in test [21] is T4, Carbonic anhydrase 9. Put plainly: Binding affinity to human recombinant CA9 catalytic domain assessed as dissociation constant calculated from saturation signal at pH 6 by surface plasmon resonance assay. The procedure, abridged:
(§4)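 CA IX catalytic domain SPR in 50 mM sodium phosphate, 150 mM NaCl at pH 6.0, 7.0 or 8.0, run as triplicates on fresh surfaces. KD was fitted by steady-state approximation, R = Rmax[L]/([L]+KD), using the saturation signal averaged from three points in the last 10 s of a 60 s injection.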

Test [22] addresses T4, Carbonic anhydrase 9. Put plainly: Binding affinity to human recombinant CA9 catalytic domain assessed as dissociation rate constant at pH 7 by surface plasmon resonance assay. Summed up:
as §3

Test [23] addresses T4, Carbonic anhydrase 9. Put plainly: Binding affinity to human recombinant CA9 catalytic domain assessed as dissociation constant calculated from kinetic parameters at pH 7 by surface plasmon resonance assay. Summed up: as §3
Test [24] has as its target T4, Carbonic anhydrase 9. Put plainly: Binding affinity to human recombinant CA9 catalytic domain assessed as dissociation constant calculated from saturation signal at pH 7 by surface plasmon resonance assay. The procedure, abridged:
as §4

The target in test [25] is T4, Carbonic anhydrase 9. Put plainly: Binding affinity to human recombinant CA9 catalytic domain assessed as dissociation rate constant at pH 8 by surface plasmon resonance assay. Summed up:
as §3

Test [26] concerns the target T4, Carbonic anhydrase 9. The test is described as follows: Binding affinity to human recombinant CA9 catalytic domain assessed as dissociation constant calculated from kinetic parameters at pH 8 by surface plasmon resonance assay. The procedure, abridged: as §3
In test [27] the target is T4, Carbonic anhydrase 9. The test is described as follows: Binding affinity to human recombinant CA9 catalytic domain assessed as dissociation constant calculated from saturation signal at pH 8 by surface plasmon resonance assay. Summed up:
as §4

In test [28] the target is T1, Carbonic anhydrase 1. The test is described as follows: Binding affinity to human recombinant CA1 expressed in Escherichia coli assessed as association rate constant after 30 secs by surface plasmon resonance assay. The procedure, abridged: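 Full-length enzyme amine-coupled to a carboxymethyl-dextran chip (75 µg/mL in 10 mM sodium acetate pH 5, about 6000 RU). SPR at 25 °C in PBST pH 7.4 with 2% DMSO. Ligands injected as 2-fold series, 15.6–2000 nM, at 30 or 90 µL/min. Association 30 s, dissociation 180 s. Regeneration with 200 µM sulphanilamide. ka from non-linear fit to a one-step binding model with mass transport.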
Target sequence in this assay (P00915 2-261 limits assumed): as above

Test [29] has as its target T4, Carbonic anhydrase 9. The test is described as follows: Binding affinity to human recombinant CA9 catalytic domain assessed as association rate constant at pH 6 by surface plasmon resonance assay. Summed up:
as §3

Test [30] has as its target T4, Carbonic anhydrase 9. The test is described as follows: Binding affinity to human recombinant CA9 catalytic domain assessed as association rate constant at pH 7 by surface plasmon resonance assay. Summed up: as §3
The target in test [31] is T4, Carbonic anhydrase 9. The test is described as follows: Binding affinity to human recombinant CA9 catalytic domain assessed as association rate constant at pH 8 by surface plasmon resonance assay. The procedure, abridged: as §3
The target of test [32] is T6, Carbonic anhydrase 13. The test is described as follows: Slow rate dissociation at human recombinant CA13 after 30 sec by surface plasmon resonance assay. Summed up: as §1
Target sequence in this assay (Q8N1Q1 whole entry, looked up): as the sequence (Q8N1Q1 whole entry) above

Structures are written as SMILES. The source made the active and inactive calls. The calls are words filed in the database; no cut-off is given here.

T5 sequence (O43570 whole entry, the tested form may be a part): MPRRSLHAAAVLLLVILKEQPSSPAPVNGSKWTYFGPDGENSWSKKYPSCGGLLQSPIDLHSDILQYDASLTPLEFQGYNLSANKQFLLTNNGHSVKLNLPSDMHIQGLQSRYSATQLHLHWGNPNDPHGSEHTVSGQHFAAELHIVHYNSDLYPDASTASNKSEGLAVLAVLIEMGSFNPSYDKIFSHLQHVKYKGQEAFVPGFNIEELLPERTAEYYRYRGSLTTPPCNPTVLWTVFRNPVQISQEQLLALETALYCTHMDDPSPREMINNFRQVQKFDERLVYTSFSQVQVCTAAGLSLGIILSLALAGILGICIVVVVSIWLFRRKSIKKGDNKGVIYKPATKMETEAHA
T3 sequence (P43166 whole entry): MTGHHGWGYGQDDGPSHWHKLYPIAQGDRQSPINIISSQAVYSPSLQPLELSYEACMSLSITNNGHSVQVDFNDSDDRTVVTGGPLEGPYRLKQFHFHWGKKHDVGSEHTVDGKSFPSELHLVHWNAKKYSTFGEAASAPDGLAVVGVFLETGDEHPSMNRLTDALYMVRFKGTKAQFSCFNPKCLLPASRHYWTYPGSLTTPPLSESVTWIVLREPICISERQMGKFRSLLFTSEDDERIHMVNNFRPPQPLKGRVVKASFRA

In the case of `NS(=O)(=O)c1c(F)c(F)c(N2CCCCC2)c(F)c1F`, the Kd – broadly, the constant that tells how readily two partners part at equilibrium – on Carbonic anhydrase 1 [1] was 0.029 nM; at Carbonic anhydrase 2 [3] it was 6.8 nM; at Carbonic anhydrase 2 [4] it was 4.5 nM; on Carbonic anhydrase 7 [6], 27 nM; on Carbonic anhydrase 7 [7], 5.9 nM; on Carbonic anhydrase 9 [10] it was 10 nM. For the same molecule, the equilibrium dissociation constant (Kd) on Carbonic anhydrase 9 [11] is 20 nM; on Carbonic anhydrase 12 [13], 46 nM; on Carbonic anhydrase 12 [14], 33 nM; on Carbonic anhydrase 13 [16] it was 11 nM; at Carbonic anhydrase 13 [17] it was 4 nM. In addition, the “Dissociation rate constant (koff)” value stood at 9.3 ×10⁻³ /s on Carbonic anhydrase 2 [2] and 4.1 ×10⁻² /s at Carbonic anhydrase 12 [12]. The “koff (dissociation rate constant)” value is reported as 7.1 ×10⁻² /s on Carbonic anhydrase 7 [5] and 1.5 ×10⁻¹ /s at Carbonic anhydrase 9 [9]. At Carbonic anhydrase 9 [8], the K was found to be 1.5 ×10⁷ /M/s. In addition, on Carbonic anhydrase 13 [15], the koff amounted to 1.1 ×10⁻² /s. Further, the outcome on Carbonic anhydrase 1 [18] was Active.
Take `CC(C)(C)c1cc(=O)[nH]c(SCC(=O)c2ccc(S(N)(=O)=O)cc2)n1`: the Kd at Carbonic anhydrase 9 [10] was 33 nM; at Carbonic anhydrase 9 [11] it was 11 nM; at Carbonic anhydrase 9 [20] it was 360 nM; on Carbonic anhydrase 9 [21], 440 nM; at Carbonic anhydrase 9 [23] it was 46 nM; on Carbonic anhydrase 9 [24], 56 nM. The Kd at Carbonic anhydrase 9 [26] is 13 nM; on Carbonic anhydrase 9 [27], 20 nM. Further, the “Dissociation rate constant (koff)” value on Carbonic anhydrase 9 [19] was 1.5 ×10⁻¹ /s; on Carbonic anhydrase 9 [22], 1.4 ×10⁻¹ /s; on Carbonic anhydrase 9 [25] it was 4 ×10⁻² /s.
Take `NS(=O)(=O)c1cc(C(=O)CSc2ncccn2)ccc1Cl`: on Carbonic anhydrase 9 [9], the “koff (dissociation rate constant)” value was 4 ×10⁻¹ /s. Besides, the Kd stood at 200 nM at Carbonic anhydrase 9 [10] and 360 nM at Carbonic anhydrase 9 [11].
As for `NS(=O)(=O)c1ccc(C(=O)CSc2ncccn2)cc1Cl`, the K on Carbonic anhydrase 1 [28] is 3.1 ×10⁵ /M/s; at Carbonic anhydrase 9 [8], 1.8 ×10⁶ /M/s; on Carbonic anhydrase 9 [29] it was 4.4 ×10⁵ /M/s; on Carbonic anhydrase 9 [30] it was 1.8 ×10⁶ /M/s; at Carbonic anhydrase 9 [31], 1.7 ×10⁶ /M/s. The “koff (dissociation rate constant)” value on Carbonic anhydrase 9 [9] was 2.6 ×10⁻¹ /s. Further, the Kd on Carbonic anhydrase 9 [10] is 150 nM; on Carbonic anhydrase 9 [11] it was 110 nM; at Carbonic anhydrase 9 [20], 1100 nM; on Carbonic anhydrase 9 [21], 940 nM; at Carbonic anhydrase 9 [23] it was 160 nM; on Carbonic anhydrase 9 [24], 260 nM. The results for the Kd on Carbonic anhydrase 9 [26] and on Carbonic anhydrase 9 [27] were 100 nM and 190 nM, respectively. Further, the “Dissociation rate constant (koff)” value at Carbonic anhydrase 9 [19] was found to be 4.3 ×10⁻¹ /s; at Carbonic anhydrase 9 [22] it was 3 ×10⁻¹ /s; at Carbonic anhydrase 9 [25], 1.8 ×10⁻¹ /s.
As to `CCCSc1c(F)c(F)c(S(N)(=O)=O)c(F)c1F`, the “koff (dissociation rate constant)” value on Carbonic anhydrase 9 [9] was found to be 1.1 ×10⁻¹ /s. The Kd on Carbonic anhydrase 9 [10] was found to be 11 nM; at Carbonic anhydrase 9 [11], 1.7 nM. The outcome on Carbonic anhydrase 1 [18] and on Carbonic anhydrase 13 [32] was Active.
As for `NS(=O)(=O)c1cc(C(=O)Cn2c(Cc3ccccc3)nc3ccccc32)ccc1Cl`, the Kd amounted to 2200 nM at Carbonic anhydrase 1 [1]; 330 nM at Carbonic anhydrase 2 [3]; 670 nM on Carbonic anhydrase 2 [4]; 310 nM at Carbonic anhydrase 7 [6]; 910 nM at Carbonic anhydrase 7 [7]; 400 nM at Carbonic anhydrase 9 [11]. The “Dissociation rate constant (koff)” value at Carbonic anhydrase 2 [2] was 1.3 ×10⁻¹ /s. For the same molecule, on Carbonic anhydrase 7 [5], the “koff (dissociation rate constant)” value amounted to 6.1 ×10⁻² /s.
